ChEMBL document CHEMBL2407081, “Discovery of potent, isoform-selective inhibitors of histone deacetylase containing chiral heterocyclic capping groups and a N-(2-aminophenyl)benzamide binding unit” (J Med Chem, 2013)
Calls of active or inactive are those of the source. The calls are words filed in the database; no cut-off is given here.

Tests used:
[1] = target: T1, Protein deacetylase HDAC6 (Homo sapiens, UniProt Q9UBN7); experiment: Inhibition of recombinant His-tagged HDAC6 (unknown origin) using Fluor-de-Lys SIRT1 as substrate incubated for 3 hrs prior to substrate addition measured after 60 mins by fluorescence plate reader analysis
T1 sequence (Q9UBN7 whole entry): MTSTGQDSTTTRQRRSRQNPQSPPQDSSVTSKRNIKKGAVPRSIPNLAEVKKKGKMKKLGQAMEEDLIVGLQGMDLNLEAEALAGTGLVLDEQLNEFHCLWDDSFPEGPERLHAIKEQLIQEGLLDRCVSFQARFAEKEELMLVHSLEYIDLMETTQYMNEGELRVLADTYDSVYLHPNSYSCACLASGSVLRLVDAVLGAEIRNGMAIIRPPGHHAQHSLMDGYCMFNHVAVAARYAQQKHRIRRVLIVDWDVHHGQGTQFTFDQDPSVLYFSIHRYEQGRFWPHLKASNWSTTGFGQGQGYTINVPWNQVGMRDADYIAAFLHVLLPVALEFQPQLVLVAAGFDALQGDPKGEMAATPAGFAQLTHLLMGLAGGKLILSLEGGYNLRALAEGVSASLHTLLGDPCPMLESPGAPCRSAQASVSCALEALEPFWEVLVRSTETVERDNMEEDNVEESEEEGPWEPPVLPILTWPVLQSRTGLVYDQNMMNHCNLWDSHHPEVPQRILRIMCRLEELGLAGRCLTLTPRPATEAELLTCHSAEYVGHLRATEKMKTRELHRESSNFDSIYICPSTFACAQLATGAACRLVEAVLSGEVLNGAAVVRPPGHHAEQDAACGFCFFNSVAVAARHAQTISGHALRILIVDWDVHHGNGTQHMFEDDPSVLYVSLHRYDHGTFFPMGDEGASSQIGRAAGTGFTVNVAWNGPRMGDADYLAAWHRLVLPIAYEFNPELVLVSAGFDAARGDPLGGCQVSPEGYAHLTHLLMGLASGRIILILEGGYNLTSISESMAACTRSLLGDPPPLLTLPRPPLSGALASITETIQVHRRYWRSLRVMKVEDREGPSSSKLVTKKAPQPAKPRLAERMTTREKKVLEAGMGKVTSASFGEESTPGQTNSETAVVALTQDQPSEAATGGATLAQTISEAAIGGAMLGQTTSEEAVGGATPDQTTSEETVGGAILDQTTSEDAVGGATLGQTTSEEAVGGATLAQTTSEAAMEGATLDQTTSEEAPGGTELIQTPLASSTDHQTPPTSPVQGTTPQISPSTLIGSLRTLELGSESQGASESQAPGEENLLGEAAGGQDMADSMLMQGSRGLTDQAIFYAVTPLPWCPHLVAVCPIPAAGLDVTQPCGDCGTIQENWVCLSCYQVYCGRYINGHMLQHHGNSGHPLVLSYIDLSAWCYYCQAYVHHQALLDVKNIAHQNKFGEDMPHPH

HeLa = experiment: Cell cycle arrest in human HeLa cells assessed as accumulation at G2/M phase at 10 uM after 24 hrs by FITC/propidium iodide staining-based FACS flow cytometric analysis; format: functional
Method in brief: (§1)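 HeLa and Jurkat human cells were cultured for 24 h with compound at two concentrations. The control was an equal volume of the DMSO diluent. Cellular DNA and protein content were then measured by flow cytometry, and the percentage of cells in sub-G1, G0/G1, S and G2/M was read out.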

Jurkat [2] = experiment: Cell cycle arrest in human Jurkat cells assessed as accumulation at S phase at 1 uM after 24 hrs by FITC/propidium iodide staining-based FACS flow cytometric analysis (reference value: 22.3%); format: functional; method in brief: as §1
Jurkat [3] = experiment: Cell cycle arrest in human Jurkat cells assessed as accumulation at G0/G1 phase at 1 uM after 24 hrs by FITC/propidium iodide staining-based FACS flow cytometric analysis (reference value: 55.5%); format: functional; method in brief: as §1
Jurkat [4] = experiment: Cell cycle arrest in human Jurkat cells assessed as accumulation at G2/M phase at 10 uM after 24 hrs by FITC/propidium iodide staining-based FACS flow cytometric analysis (reference value: 13.2%); format: functional; method in brief: as §1
Jurkat [5] = experiment: Cell cycle arrest in human Jurkat cells assessed as accumulation at sub-G1 phase at 10 uM after 24 hrs by FITC/propidium iodide staining-based FACS flow cytometric analysis (reference value: 2%); format: functional; method in brief: as §1
HCT-116 = experiment: Cytotoxicity against human HCT116 cells assessed as growth inhibition by measuring cellular ATP level after 72 hrs by cell-titer glo assay; format: functional, cell-based; conditions: HCT-116, 72 h
Cytochrome P450 3A4 = Cytochrome P450 3A4 (Homo sapiens, UniProt P08684); experiment: Inhibition of CYP3A4 (unknown origin) using vivid green as substrate; format: ADME
Cytochrome P450 3A4, sequence (P08684 whole entry): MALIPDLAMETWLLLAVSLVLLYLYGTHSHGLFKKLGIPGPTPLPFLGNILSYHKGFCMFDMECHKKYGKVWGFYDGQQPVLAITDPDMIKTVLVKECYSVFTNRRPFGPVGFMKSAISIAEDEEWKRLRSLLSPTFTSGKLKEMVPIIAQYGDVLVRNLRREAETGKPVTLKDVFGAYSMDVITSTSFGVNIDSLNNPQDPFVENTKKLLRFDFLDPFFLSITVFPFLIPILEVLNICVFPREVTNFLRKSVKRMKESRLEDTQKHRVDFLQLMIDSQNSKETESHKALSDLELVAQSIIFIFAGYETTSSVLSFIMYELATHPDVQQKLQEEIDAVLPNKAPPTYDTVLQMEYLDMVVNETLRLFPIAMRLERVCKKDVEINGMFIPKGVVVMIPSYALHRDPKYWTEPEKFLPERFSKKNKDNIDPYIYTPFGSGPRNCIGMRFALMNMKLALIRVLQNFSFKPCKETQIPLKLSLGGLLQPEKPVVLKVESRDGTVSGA

Cytochrome P450 2D6 = Cytochrome P450 2D6 (Homo sapiens, UniProt P10635); experiment: Inhibition of CYP2D6 (unknown origin); format: ADME
Cytochrome P450 2D6, sequence (P10635 whole entry): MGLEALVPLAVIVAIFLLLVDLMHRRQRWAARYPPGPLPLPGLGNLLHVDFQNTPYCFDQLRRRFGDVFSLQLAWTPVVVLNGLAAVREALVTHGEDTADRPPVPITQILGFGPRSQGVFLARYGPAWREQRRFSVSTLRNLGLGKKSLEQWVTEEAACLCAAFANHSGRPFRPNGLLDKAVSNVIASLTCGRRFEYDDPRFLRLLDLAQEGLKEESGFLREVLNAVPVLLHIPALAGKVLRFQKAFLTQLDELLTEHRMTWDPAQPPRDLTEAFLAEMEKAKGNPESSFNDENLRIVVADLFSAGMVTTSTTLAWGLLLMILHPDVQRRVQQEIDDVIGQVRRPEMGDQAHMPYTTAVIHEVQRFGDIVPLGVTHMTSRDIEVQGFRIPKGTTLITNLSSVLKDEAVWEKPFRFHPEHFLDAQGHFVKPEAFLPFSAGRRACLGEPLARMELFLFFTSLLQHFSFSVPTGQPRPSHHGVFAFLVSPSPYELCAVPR

IC50 [1]: > 20000 nM
IC50 (Cytochrome P450 3A4): 16000 nM
IC50 (Cytochrome P450 2D6): 80 nM
Compound: Nc1ccccc1NC(=O)c1ccc(CNC2=N[C@@H](c3ccccc3)CS2)cc1
Activity (HeLa): Active
Activity (Jurkat [2]): 6.2%
Activity (Jurkat [3]): 48.1%
Activity (Jurkat [4]): 16.9%
Activity (Jurkat [5]): 19.5%
IC50 (HCT-116): 2170 nM
